Measurements as given in ChEMBL document CHEMBL1667822, “Selective antagonists of mouse trace amine-associated receptor 1 (mTAAR1): discovery of EPPTB (RO5212773)” (Bioorg Med Chem Lett, 2011).

Columns and labels:
[1] = biological target: 5-hydroxytryptamine receptor 6 (Homo sapiens) (UniProt P50406); experiment: Displacement of [3H]LSD from human recombinant 5HT6 receptor expressed in CHO cells; format: cell-based; settings: concentration not given here
[2] = Intrinsic clearance in mouse liver microsomes measured per mg of protein; format: ADME, Microsome
Method in brief: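 Intrinsic clearance from in vitro incubation of compound with mouse liver microsomes, expressed per mg microsomal protein.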

[3] = biological target: Sodium-dependent dopamine transporter (Homo sapiens) (UniProt Q01959); experiment: Inhibition of human dopamine transporter at 10 uM
Sodium-dependent dopamine transporter (Homo sapiens), sequence (Q01959 whole entry): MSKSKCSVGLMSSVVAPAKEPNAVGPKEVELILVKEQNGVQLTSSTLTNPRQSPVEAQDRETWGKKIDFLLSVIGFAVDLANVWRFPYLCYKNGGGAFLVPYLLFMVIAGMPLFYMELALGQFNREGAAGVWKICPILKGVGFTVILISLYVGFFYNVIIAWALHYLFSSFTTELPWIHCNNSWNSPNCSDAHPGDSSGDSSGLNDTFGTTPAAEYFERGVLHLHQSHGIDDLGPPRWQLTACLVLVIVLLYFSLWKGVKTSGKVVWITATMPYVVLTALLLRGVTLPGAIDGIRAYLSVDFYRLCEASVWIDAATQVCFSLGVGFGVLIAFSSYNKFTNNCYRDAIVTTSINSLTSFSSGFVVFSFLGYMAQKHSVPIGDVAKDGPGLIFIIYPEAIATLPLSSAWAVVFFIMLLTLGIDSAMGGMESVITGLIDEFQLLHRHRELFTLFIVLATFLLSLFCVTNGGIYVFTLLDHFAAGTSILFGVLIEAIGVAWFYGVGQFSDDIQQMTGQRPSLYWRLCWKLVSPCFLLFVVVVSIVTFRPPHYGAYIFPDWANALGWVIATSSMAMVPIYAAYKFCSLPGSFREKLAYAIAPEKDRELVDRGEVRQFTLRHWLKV

[4] = biological target: Adrenergic receptor alpha-2 (Rattus norvegicus) (UniProt P22086+P19328+P22909); experiment: Displacement of [3H]RX8210 from alpha2 receptor in rat cerebral cortex; format: tissue-based; settings: concentration not given here
[5] = biological target: Kappa-type opioid receptor (Rattus norvegicus) (UniProt P34975); experiment: Displacement of [3H]U69593 from rat recombinant kappa opioid receptor expressed in CHO cells; format: cell-based; settings: concentration not given here
[6] = biological target: 5-hydroxytryptamine receptor 5A (Homo sapiens) (UniProt P47898); experiment: Displacement of [3H]LSD from human recombinant 5HT5A receptor expressed in CHO cells; format: cell-based; settings: concentration not given here
5-hydroxytryptamine receptor 5A (Homo sapiens), sequence (P47898 whole entry): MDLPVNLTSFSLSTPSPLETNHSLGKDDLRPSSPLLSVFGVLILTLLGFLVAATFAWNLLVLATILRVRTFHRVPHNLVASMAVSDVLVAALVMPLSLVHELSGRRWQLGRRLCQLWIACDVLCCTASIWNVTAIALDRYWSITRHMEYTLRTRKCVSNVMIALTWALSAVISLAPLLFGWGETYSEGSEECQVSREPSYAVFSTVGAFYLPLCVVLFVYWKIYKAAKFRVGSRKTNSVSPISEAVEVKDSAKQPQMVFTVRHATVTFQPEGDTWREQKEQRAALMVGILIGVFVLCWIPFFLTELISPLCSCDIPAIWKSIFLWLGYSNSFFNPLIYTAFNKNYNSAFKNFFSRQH

[7] = biological target: Adenosine receptor A1 (Homo sapiens) (UniProt P30542); experiment: Displacement of [3H]DPCPX from human recombinant A1 receptor expressed in CHO cells; format: cell-based; settings: concentration not given here
[8] = biological target: Small conductance calcium-activated potassium channel protein 1 (Rattus norvegicus) (UniProt P70606); experiment: Displacement of [125I]apamin from SK+Ca channel in rat cerebral cortex; format: tissue-based; settings: concentration not given here
Small conductance calcium-activated potassium channel protein 1 (Rattus norvegicus), sequence (P70606 whole entry): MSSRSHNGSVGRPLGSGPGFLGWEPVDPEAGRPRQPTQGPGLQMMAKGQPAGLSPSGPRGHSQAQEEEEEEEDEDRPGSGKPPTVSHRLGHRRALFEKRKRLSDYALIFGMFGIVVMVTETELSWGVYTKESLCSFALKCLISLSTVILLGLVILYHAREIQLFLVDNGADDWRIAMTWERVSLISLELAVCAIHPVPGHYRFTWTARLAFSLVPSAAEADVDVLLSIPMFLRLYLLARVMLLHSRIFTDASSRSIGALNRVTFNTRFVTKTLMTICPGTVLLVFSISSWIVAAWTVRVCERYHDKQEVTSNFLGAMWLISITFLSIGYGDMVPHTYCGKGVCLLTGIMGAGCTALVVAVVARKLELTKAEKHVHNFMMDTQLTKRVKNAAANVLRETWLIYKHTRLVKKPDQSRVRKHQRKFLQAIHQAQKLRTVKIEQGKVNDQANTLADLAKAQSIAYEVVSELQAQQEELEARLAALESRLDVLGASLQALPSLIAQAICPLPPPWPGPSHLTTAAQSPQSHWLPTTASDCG

[9] = biological target: T1, Trace amine-associated receptor 1 (Homo sapiens, UniProt Q96RJ0); experiment: Antagonist activity at human TAAR1 assessed as reversal of endogenous beta-PEA effect; format: functional
T1 sequence (Q96RJ0 whole entry): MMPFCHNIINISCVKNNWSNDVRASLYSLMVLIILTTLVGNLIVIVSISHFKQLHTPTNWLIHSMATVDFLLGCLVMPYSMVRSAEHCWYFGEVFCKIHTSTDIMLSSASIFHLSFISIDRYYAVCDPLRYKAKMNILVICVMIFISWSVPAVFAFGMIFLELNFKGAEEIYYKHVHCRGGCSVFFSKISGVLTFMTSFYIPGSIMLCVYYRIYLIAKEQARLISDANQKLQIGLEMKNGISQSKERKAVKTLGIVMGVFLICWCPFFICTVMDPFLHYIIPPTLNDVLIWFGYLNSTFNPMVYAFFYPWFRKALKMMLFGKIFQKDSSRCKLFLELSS
Method in brief: (§1)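 In vitro cAMP functional assay with antagonism read as reversal of the response to the endogenous agonist beta-PEA. Efficacy was scaled so that 100% equals 0% minimum stimulation. Residual beta-PEA stimulation was taken at the highest test-compound concentration. Values are means of at least two independent experiments, with duplicates typically within a twofold margin.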

[10] = biological target: Type-1 angiotensin II receptor (Homo sapiens) (UniProt P30556); experiment: Displacement of [125I][Sar1,Ile8]-AT II from human recombinant AT1 receptor expressed in HEK293 cells; format: cell-based; settings: concentration not given here
Type-1 angiotensin II receptor (Homo sapiens), sequence (P30556 whole entry): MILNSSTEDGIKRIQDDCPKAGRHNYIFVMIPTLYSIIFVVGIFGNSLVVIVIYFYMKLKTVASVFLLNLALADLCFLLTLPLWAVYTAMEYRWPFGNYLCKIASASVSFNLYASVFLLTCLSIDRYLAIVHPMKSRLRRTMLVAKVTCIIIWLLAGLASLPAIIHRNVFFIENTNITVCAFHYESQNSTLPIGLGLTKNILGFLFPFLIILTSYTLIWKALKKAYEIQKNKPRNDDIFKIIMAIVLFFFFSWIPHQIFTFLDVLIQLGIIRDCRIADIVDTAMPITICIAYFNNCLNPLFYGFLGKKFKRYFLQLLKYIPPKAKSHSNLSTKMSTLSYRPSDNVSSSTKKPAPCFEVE

[11] = biological target: Neurotensin receptor type 1 (Homo sapiens) (UniProt P30989); experiment: Displacement of [125I]Tyr3-neurotensin from human recombinant NT1 receptor expressed in H recombinant CHO cells; format: cell-based; settings: concentration not given here
[12] = biological target: T1, Trace amine-associated receptor 1; experiment: Inhibition of human TAAR1; method in brief: as §1
[13] = biological target: monoamine oxidase-B (MAO-B) (Rattus norvegicus, UniProt P19643); experiment: Inhibition of rat monoamine oxidase-B at 10 uM
monoamine oxidase-B (MAO-B), sequence (P19643 whole entry): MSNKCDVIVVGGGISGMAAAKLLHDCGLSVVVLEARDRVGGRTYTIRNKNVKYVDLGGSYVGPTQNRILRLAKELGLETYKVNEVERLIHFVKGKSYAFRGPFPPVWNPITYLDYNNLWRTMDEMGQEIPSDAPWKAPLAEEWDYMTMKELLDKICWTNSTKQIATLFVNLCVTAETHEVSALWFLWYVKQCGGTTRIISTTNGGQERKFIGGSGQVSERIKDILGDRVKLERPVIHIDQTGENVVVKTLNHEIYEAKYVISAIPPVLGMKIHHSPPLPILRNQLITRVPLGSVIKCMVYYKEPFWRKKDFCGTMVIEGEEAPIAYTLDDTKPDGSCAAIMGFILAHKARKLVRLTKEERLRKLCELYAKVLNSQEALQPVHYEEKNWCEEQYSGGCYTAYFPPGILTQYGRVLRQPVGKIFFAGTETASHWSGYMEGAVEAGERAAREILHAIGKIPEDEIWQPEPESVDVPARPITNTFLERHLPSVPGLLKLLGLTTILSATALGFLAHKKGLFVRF

[14] = Ratio of drug level in brain to plasma in mouse at 2.5 mg/kg, iv; format: ADME, organism-based; set-up: dose 2.5 mg/kg, route intravenous; settings: read-out: BPR
Method in brief: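 Single-dose pharmacokinetics in mice with parenteral dosing, either 2.5 mg/kg iv or 5 mg/kg ip. Drug levels were measured in plasma, with brain exposure taken as the brain/plasma concentration ratio.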

[15] = biological target: Mu-type opioid receptor (Homo sapiens) (UniProt P35372); experiment: Displacement of [3H]DAMGO from human recombinant mu opioid receptor expressed in HEK293 cells; format: cell-based; settings: concentration not given here
[16] = biological target: Muscarinic acetylcholine receptor M2 (Homo sapiens) (UniProt P08172); experiment: Displacement of [3H]AF-DX 384 from human recombinant muscarinic M2 receptor expressed in CHO cells; format: cell-based; settings: concentration not given here
Muscarinic acetylcholine receptor M2 (Homo sapiens), sequence (P08172 whole entry): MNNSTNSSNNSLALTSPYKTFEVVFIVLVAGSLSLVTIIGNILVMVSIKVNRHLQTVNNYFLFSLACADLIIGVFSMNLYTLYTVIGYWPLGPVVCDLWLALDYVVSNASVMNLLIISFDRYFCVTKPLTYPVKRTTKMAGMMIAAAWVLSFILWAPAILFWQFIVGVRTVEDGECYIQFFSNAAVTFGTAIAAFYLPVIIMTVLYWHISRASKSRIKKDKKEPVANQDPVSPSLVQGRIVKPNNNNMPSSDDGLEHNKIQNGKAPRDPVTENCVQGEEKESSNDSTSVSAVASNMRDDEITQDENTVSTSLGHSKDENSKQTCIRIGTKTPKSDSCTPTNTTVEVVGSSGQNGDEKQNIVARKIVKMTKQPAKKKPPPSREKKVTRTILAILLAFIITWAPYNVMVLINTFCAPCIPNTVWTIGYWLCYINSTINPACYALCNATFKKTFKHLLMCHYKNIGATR

[17] = biological target: C-C chemokine receptor type 1 (Homo sapiens) (UniProt P32246); experiment: Displacement of [125I]MIP-1a from human recombinant CCR1 receptor expressed in HEK293 cells; format: cell-based; settings: concentration not given here
[18] = biological target: Neuropeptide Y receptor type 1 (Homo sapiens) (UniProt P25929); experiment: Displacement of [125I]peptide YY from human recombinant Y1 receptor expressed in […] cell; settings: concentration not given here
Neuropeptide Y receptor type 1 (Homo sapiens), sequence (P25929 whole entry): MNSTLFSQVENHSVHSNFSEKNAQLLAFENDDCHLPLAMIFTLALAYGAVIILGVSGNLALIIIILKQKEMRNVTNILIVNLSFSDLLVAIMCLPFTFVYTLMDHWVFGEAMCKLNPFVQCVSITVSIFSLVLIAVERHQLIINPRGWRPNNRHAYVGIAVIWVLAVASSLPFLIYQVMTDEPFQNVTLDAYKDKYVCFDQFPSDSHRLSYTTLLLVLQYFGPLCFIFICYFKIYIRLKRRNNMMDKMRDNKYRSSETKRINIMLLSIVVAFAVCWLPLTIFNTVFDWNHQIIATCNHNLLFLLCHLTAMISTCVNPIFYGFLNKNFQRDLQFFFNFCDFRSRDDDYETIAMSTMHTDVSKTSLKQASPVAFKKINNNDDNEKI

[19] = biological target: Galanin receptor type 2 (Homo sapiens) (UniProt O43603); experiment: Displacement of [125I]Galanin from human recombinant GAL2 receptor expressed in CHO cells; format: cell-based; settings: concentration not given here
[20] = biological target: Nociceptin receptor (Homo sapiens) (UniProt P41146); experiment: Displacement of [3H]nociceptin from human recombinant ORL1 receptor expressed in H recombinant HEK293 cells; format: cell-based; settings: concentration not given here
Nociceptin receptor (Homo sapiens), sequence (P41146 whole entry): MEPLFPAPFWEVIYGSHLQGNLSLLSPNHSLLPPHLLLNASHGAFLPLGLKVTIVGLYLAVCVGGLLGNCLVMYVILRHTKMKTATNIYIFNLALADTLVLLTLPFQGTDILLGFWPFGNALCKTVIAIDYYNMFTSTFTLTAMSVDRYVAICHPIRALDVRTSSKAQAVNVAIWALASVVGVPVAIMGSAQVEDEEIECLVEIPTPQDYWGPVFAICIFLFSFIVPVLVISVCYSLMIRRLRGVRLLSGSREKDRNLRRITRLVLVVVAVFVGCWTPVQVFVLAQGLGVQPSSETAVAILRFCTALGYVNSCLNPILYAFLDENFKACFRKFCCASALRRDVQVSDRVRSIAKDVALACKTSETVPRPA

[21] = biological target: Melanocortin receptor 4 (Homo sapiens) (UniProt P32245); experiment: Displacement of [125I]NDP-a-MSH from human recombinant MC4 receptor expressed in CHO cells; format: cell-based; settings: concentration not given here
[22] = biological target: C-X-C chemokine receptor type 2 (Homo sapiens) (UniProt P25025); experiment: Displacement of [125I]IL-8 from human recombinant CXCR2 receptor expressed in HEK293 cells; format: cell-based; settings: concentration not given here
[23] = biological target: 5-hydroxytryptamine receptor 3A (Homo sapiens) (UniProt P46098); experiment: Displacement of [3H]BRL 43694 from human recombinant 5HT3 receptor expressed in CHO cells; format: cell-based; settings: concentration not given here
5-hydroxytryptamine receptor 3A (Homo sapiens), sequence (P46098 whole entry): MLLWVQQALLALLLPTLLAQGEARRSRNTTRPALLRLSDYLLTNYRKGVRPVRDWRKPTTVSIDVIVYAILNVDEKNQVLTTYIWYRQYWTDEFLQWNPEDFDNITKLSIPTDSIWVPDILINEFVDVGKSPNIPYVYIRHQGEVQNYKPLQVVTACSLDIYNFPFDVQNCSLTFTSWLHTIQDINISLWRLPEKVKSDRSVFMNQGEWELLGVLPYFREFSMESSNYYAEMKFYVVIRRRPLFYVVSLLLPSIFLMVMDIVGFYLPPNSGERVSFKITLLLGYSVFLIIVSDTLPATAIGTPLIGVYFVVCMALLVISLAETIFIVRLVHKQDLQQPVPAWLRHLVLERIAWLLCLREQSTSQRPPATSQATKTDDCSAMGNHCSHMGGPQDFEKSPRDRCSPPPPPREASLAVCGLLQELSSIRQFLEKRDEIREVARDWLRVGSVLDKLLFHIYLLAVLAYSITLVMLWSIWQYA

[24] = biological target: Substance-K receptor (Homo sapiens) (UniProt P21452); experiment: Displacement of [125I]NKA from human recombinant NK2 receptor expressed in CHO cells; format: cell-based; settings: concentration not given here
Substance-K receptor (Homo sapiens), sequence (P21452 whole entry): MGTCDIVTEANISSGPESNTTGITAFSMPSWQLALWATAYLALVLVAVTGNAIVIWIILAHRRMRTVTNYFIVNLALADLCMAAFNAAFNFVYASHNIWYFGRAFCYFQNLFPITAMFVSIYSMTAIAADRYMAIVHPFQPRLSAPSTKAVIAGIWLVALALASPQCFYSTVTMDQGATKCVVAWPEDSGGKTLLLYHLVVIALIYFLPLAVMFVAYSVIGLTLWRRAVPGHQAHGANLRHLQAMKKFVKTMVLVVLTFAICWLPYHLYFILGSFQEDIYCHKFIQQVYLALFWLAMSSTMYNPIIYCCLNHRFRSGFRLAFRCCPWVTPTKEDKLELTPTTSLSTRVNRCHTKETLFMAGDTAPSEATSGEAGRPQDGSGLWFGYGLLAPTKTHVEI

[25] = biological target: D(2) dopamine receptor (Homo sapiens) (UniProt P14416); experiment: Displacement of [3H]spiperone from human recombinant dopamine D2S receptor expressed in HEK293 cells; format: cell-based; settings: concentration not given here
[26] = Bioavailability in mouse at 5 mg/kg, ip; format: ADME, organism-based; settings: in vivo
Method in brief: (§2)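 Single-dose pharmacokinetics in mice comparing parenteral routes: intravenous at 2.5 mg/kg and intraperitoneal at 5 mg/kg. Plasma concentrations were followed over time. Bioavailability was derived for the ip route, and Cmax was taken from the ip plasma profile.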

Rattus norvegicus [27] = species: Rattus norvegicus; experiment: Displacement of [125I]a-dendrotoxin from K+V channel in rat cerebral cortex; format: tissue-based; settings: concentration not given here
[28] = biological target: 5-hydroxytryptamine receptor 1A (Homo sapiens) (UniProt P08908); experiment: Displacement of [3H]8-OH-DPAT from human recombinant 5HT1A receptor expressed in HEK293 cells; format: cell-based; settings: concentration not given here
[29] = Clearance in mouse at 2.5 mg/kg, iv; format: ADME, organism-based; set-up: dose 2.5 mg/kg, route intravenous; settings: in vivo; method in brief: as §2
[30] = Cmax in mouse at 5 mg/kg, ip; format: ADME, organism-based; set-up: dose 5 mg/kg, route intraperitoneal; settings: in vivo; method in brief: as §2
[31] = biological target: Somatostatin receptor (Mus musculus) (UniProt P30935+O08858+P30875+P30873+P49660); experiment: Inhibition of mouse somatostatin receptor at 10 uM; format: protein assay
[32] = biological target: 5-hydroxytryptamine receptor 7 (Homo sapiens) (UniProt P34969); experiment: Displacement of [3H]LSD from human recombinant 5HT7 receptor expressed in CHO cells; format: cell-based; settings: concentration not given here
5-hydroxytryptamine receptor 7 (Homo sapiens), sequence (P34969 whole entry): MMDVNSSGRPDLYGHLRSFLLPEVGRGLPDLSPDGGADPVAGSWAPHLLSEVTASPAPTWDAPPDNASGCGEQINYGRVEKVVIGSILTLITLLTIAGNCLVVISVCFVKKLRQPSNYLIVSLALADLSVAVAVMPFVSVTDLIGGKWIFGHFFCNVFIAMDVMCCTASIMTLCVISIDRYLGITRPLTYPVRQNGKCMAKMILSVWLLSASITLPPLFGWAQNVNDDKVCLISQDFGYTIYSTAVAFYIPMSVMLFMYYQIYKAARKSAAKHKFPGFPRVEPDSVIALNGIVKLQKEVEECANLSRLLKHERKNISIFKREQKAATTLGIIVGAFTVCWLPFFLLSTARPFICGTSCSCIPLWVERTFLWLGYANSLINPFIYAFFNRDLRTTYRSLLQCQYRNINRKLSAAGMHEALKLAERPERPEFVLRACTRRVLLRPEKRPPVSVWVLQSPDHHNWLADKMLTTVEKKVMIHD

[33] = biological target: 5-hydroxytryptamine receptor 1B (Rattus norvegicus) (UniProt P28564); experiment: Displacement of [125I]CYP from 5HT1B receptor expressed in rat cerebral cortex; format: tissue-based; settings: concentration not given here
Rattus norvegicus [34] = species: Rattus norvegicus; experiment: Displacement of [3H]flunitrazepam from BZD receptor in rat cerebral cortex; format: tissue-based; settings: concentration not given here

With CCOc1cccc(NC(=O)c2ccc(N3CCCC3)c(C(F)(F)F)c2)c1 the inhibition [1] was 7%, the clearance [2] was 109 µL/min/mg and the inhibition [3] was 43%. It also gave an inhibition [4] of 23%, an inhibition [5] of 33% and an inhibition [6] of 21%. It also gave an inhibition [7] of 50%, an inhibition [8] of 0% and an IC50 [9] of 7.49 µM. The inhibition [10] was 5%, the inhibition [11] was -5% and the Ki [12] was > 5 µM. It also gave an inhibition at 10 µM [13] of 39%, a Kp [14] of 0.5 and an inhibition [15] of 42%. The inhibition [16] was -1%, the inhibition [17] was 0% and the inhibition [18] was 4%. For the same compound, the inhibition [19] was 13%, the inhibition [20] was 15% and the inhibition [21] was -2%. The inhibition [22] was 2%, the inhibition [23] was 9% and the inhibition [24] was 19%. The inhibition [25] was 9%, the bioavailability [26] was 74% and the inhibition (Rattus norvegicus [27]) was -3%. For the same compound, the inhibition [28] was 4%, the clearance [29] was 87 mL/min/kg and the Cmax [30] was 590 ng/mL. It also gave an inhibition [31] of 7%, an inhibition [32] of 10% and an inhibition [33] of 53%. For the same compound, the inhibition (Rattus norvegicus [34]) was -8%.
